Test results from ChEMBL document CHEMBL1156693, “Novel N-(phosphonomethyl) glycine derivatives: Design, characterization and biological activity” (Eur J Med Chem, 2008).
Active and inactive are the calls of the source. The calls are words filed in the database; no cut-off is given here.

Experiments:
[1] = test system: Mus musculus; experiment: Clastogenic effect on C57BL mouse assessed as number of metaphase chromosomal breaks in bone marrow cells at 10 mg/kg, ip after 24 hrs; type: functional; settings: route intraperitoneal
In short: (§1)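 Inbred male and female C57Bl mice, groups of 3 males + 3 females, dosed i.p. (0.9% NaCl vehicle/negative control); mitomycin C 3.5 mg/kg positive control. Colchicine 40 mg/kg i.p. 1 h before femoral bone marrow harvest; hypotonic 0.075 M KCl 20 min at 37 °C, methanol-acetic acid fixation, Giemsa stain; ≥50 metaphases per animal scored; group mean ± SE.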

[2] = test system: Mus musculus; experiment: Clastogenic effect on C57BL mouse assessed as number of metaphase chromosomal breaks in bone marrow cells at 10 mg/kg, ip after 48 hrs; type: functional; settings: route intraperitoneal; in short: as §1
[3] = test system: Mus musculus; experiment: Clastogenic effect on C57BL mouse assessed as number of metaphase chromosomal breaks in bone marrow cells at 100 mg/kg, ip after 24 hrs; type: functional; settings: route intraperitoneal; in short: as §1
[4] = test system: Mus musculus; experiment: Clastogenic effect on C57BL mouse assessed as number of metaphase chromosomal breaks in bone marrow cells at 100 mg/kg, ip after 48 hrs; type: functional; settings: route intraperitoneal; in short: as §1
[5] = test system: Mus musculus; experiment: Clastogenic effect on C57BL mouse assessed as number of metaphase chromosomal fragments in bone marrow cells at 10 mg/kg, ip after 24 hrs; type: functional; settings: route intraperitoneal; in short: as §1
[6] = test system: Mus musculus; experiment: Clastogenic effect on C57BL mouse assessed as number of metaphase chromosomal fragments in bone marrow cells at 10 mg/kg, ip after 48 hrs; type: functional; settings: route intraperitoneal; in short: as §1
[7] = test system: Mus musculus; experiment: Clastogenic effect on C57BL mouse assessed as number of metaphase chromosomal fragments in bone marrow cells at 100 mg/kg, ip after 24 hrs; type: functional; settings: route intraperitoneal; in short: as §1
[8] = test system: Mus musculus; experiment: Clastogenic effect on C57BL mouse assessed as number of metaphase chromosomal fragments in bone marrow cells at 100 mg/kg, ip after 48 hrs; type: functional; settings: route intraperitoneal; in short: as §1
[9] = test system: Mus musculus; experiment: Clastogenic effect on C57BL mouse assessed as number of metaphase chromosomal centromere/centromeric fusion in bone marrow cells at 10 mg/kg, ip after 24 hrs; type: functional; settings: route intraperitoneal; in short: as §1
[10] = test system: Mus musculus; experiment: Clastogenic effect on C57BL mouse assessed as number of metaphase chromosomal centromere/centromeric fusion in bone marrow cells at 10 mg/kg, ip after 48 hrs; type: functional; settings: route intraperitoneal; in short: as §1
[11] = test system: Mus musculus; experiment: Clastogenic effect on C57BL mouse assessed as number of metaphase chromosomal centromere/centromeric fusion in bone marrow cells at 100 mg/kg, ip after 24 hrs; type: functional; settings: route intraperitoneal; in short: as §1
[12] = test system: Mus musculus; experiment: Clastogenic effect on C57BL mouse assessed as number of metaphase chromosomal centromere/centromeric fusion in bone marrow cells at 100 mg/kg, ip after 48 hrs; type: functional; settings: route intraperitoneal; in short: as §1
[13] = test system: Mus musculus; experiment: Clastogenic effect on C57BL mouse assessed as number of metaphase chromosome telomere/telomeric fusion in bone marrow cells at 10 mg/kg, ip after 24 hrs; type: functional; settings: route intraperitoneal; in short: as §1
[14] = test system: Mus musculus; experiment: Clastogenic effect on C57BL mouse assessed as number of metaphase chromosome telomere/telomeric fusion in bone marrow cells at 10 mg/kg, ip after 48 hrs; type: functional; settings: route intraperitoneal; in short: as §1
[15] = test system: Mus musculus; experiment: Clastogenic effect on C57BL mouse assessed as number of metaphase chromosome telomere/telomeric fusion in bone marrow cells at 100 mg/kg, ip after 24 hrs; type: functional; settings: route intraperitoneal; in short: as §1
[16] = test system: Mus musculus; experiment: Clastogenic effect on C57BL mouse assessed as number of metaphase chromosome telomere/telomeric fusion in bone marrow cells at 100 mg/kg, ip after 48 hrs; type: functional; settings: route intraperitoneal; in short: as §1
[17] = test system: Mus musculus; experiment: Clastogenic effect on C57BL mouse assessed as bone marrow cells with abberation at 10 mg/kg, ip after 24 hrs; type: functional; settings: route intraperitoneal; in short: as §1
[18] = test system: Mus musculus; experiment: Clastogenic effect on C57BL mouse assessed as bone marrow cells with abberation at 10 mg/kg, ip after 48 hrs; type: functional; settings: route intraperitoneal; in short: as §1
[19] = test system: Mus musculus; experiment: Clastogenic effect on C57BL mouse assessed as bone marrow cells with abberation at 100 mg/kg, ip after 24 hrs; type: functional; settings: route intraperitoneal; in short: as §1
[20] = test system: Mus musculus; experiment: Clastogenic effect on C57BL mouse assessed as bone marrow cells with abberation at 100 mg/kg, ip after 48 hrs; type: functional; settings: route intraperitoneal; in short: as §1
[21] = test system: Mus musculus; experiment: Clastogenic effect on C57BL mouse assessed as mitotic index in bone marrow cells at 10 mg/kg, ip after 24 hrs; type: functional; settings: route intraperitoneal
In short: (§2)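 C57Bl mice (3 males + 3 females per group) given compound i.p.; saline controls. Colchicine 40 mg/kg i.p. 1 h before bone marrow harvest from femur; hypotonic KCl, fixed, Giemsa-stained slides. Mitotic index = dividing cells counted among 1500 cells per animal; per-animal values averaged as group mean ± SE.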

[22] = test system: Mus musculus; experiment: Clastogenic effect on C57BL mouse assessed as mitotic index in bone marrow cells at 10 mg/kg, ip after 48 hrs; type: functional; settings: route intraperitoneal; in short: as §2
[23] = test system: Mus musculus; experiment: Clastogenic effect on C57BL mouse assessed as mitotic index in bone marrow cells at 100 mg/kg, ip after 24 hrs; type: functional; settings: route intraperitoneal; in short: as §2
[24] = test system: Mus musculus; experiment: Clastogenic effect on C57BL mouse assessed as mitotic index in bone marrow cells at 100 mg/kg, ip after 48 hrs; type: functional; settings: route intraperitoneal; in short: as §2
[25] = test system: HL-60; experiment: Cytotoxicity against human HL60 cells after 72 hrs by MTT assay; type: functional, cell-based; settings: HL-60, 72 h
In short: (§3)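 Cells at 37 °C, 5% CO2; 293T in DMEM, others in RPMI 1640, both with 2 mM L-glutamine and 10% FCS. Seeded 10⁴ cells/well, 24 h preincubation, then compounds 0.195–200 µM (DMSO ≤1% final) for 72 h continuous. MTT added, 4 h, formazan dissolved in 5% formic acid-acidified DMSO, absorbance read; IC50 = concentration giving 50% survival decrease.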

[26] = test system: LAMA-84; experiment: Cytotoxicity against human LAMA-84 cells after 72 hrs by MTT assay; type: functional, cell-based; settings: LAMA-84, 72 h; in short: as §3
[27] = test system: K562; experiment: Cytotoxicity against human K562 cells after 72 hrs by MTT assay; type: functional, cell-based; settings: K562, 72 h; in short: as §3
[28] = test system: DOHH-2; experiment: Cytotoxicity against human DOHH2 cells after 72 hrs by MTT assay; type: functional, cell-based; settings: DOHH-2, 72 h; in short: as §3
[29] = test system: HD-MY-Z; experiment: Cytotoxicity against human HD-MY-Z cells after 72 hrs by MTT assay; type: functional, cell-based; in short: as §3
[30] = test system: EJ; experiment: Cytotoxicity against human EJ cells after 72 hrs by MTT assay; type: functional, cell-based; in short: as §3
[31] = Cytotoxicity against human 293T after 72 hrs by MTT assay; type: cell-based; settings: HEK-293T; in short: as §3
[32] = test system: DOHH-2; experiment: Induction of apoptosis in human DOHH2 cells assessed as increase in histone-associated oligonucleotide level after 24 hrs by ELISA; type: functional, cell-based
In short: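 DOHH-2 cells exposed 24 h to equitoxic compound concentrations versus untreated control; cytosolic fractions of 1 × 10⁴ cells used in sandwich ELISA (anti-histone capture, peroxidase-conjugated anti-DNA detection) for histone-associated DNA fragments, read at 405 nm; means ± SD of three independent experiments.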

Compound | Activity [1] | Activity [2] | Activity [3] | Activity [4] | Activity [5] | Activity [6] | Activity [7] | Activity [8] | Activity [9] | Activity [10] | Activity [11] | Activity [12] | Activity [13] | Activity [14] | Activity [15] | Activity [16] | Activity [17] | Activity [18] | Activity [19] | Activity [20] | also measured
COP(=O)(CNC1(C(=O)O)CCCCCCC1)OC | 2 | 0 | 4 | 3 | 1 | 1 | 3 | 0 | 10 | 14 | 11 | 12 | 0 | 0 | 1 | 0 | 3.71% | 4.67% | 5.43% | 5% | Activity [21]: 11.35%; Activity [22]: 13.95%; Activity [23]: 13.06%; Activity [24]: 9.67%; IC50 [25]: 73.5 µM; IC50 [26]: 71.4 µM; IC50 [27]: 79.1 µM; IC50 [28]: 37.4 µM; IC50 [29]: 127 µM; IC50 [30]: 115 µM; IC50 [31]: 176 µM; Activity [32]: Active
COP(=O)(CNC1(C(=O)O)CCCCCC1)OC | 3 | 0 | 7 | 4 | 0 | 0 | 0 | 0 | 7 | 3 | 3 | 3 | 0 | 0 | 0 | 0 | 2.85% | 1% | 3.33% | 2.72% | Activity [21]: 14.37%; Activity [22]: 9.58%; Activity [23]: 13.24%; Activity [24]: 12%; IC50 [25]: 85.9 µM; IC50 [26]: 91.2 µM; IC50 [27]: 101 µM; IC50 [28]: 88.1 µM; IC50 [29]: 169 µM; IC50 [30]: 151 µM; IC50 [31]: > 200 µM
COP(=O)(CNC1(C(=O)O)CCCC1)OC | 7 | 6 | 8 | 6 | 1 | 0 | 3 | 0 | 9 | 13 | 10 | 8 | 0 | 1 | 0 | 2 | 4.85% | 5.77% | 7% | 6.4% | Activity [21]: 10.39%; Activity [22]: 10.66%; Activity [23]: 10.97%; Activity [24]: 8.33%; IC50 [25]: 157 µM; IC50 [26]: 162 µM; IC50 [27]: > 200 µM; IC50 [28]: 145 µM; IC50 [29]: > 200 µM; IC50 [30]: > 200 µM; IC50 [31]: > 200 µM
